# Source: PubChem
# A selection: hits, their analogues and other compounds. The true share with any hit is near 3.7%.
# KCNK3 block: human KCNK3 channel inhibition, primary screen; O14649; CHO-KCNK3 thallium flux, FluxOR fluorescence; active compounds read low; 340,000 tested, 0.84% active; B-score at 10 µM;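 active = B-score under library mean minus 4 SD, starting fluorescence ratio at most library mean plus 5 SD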;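 also: more negative B-score means stronger inhibition of thallium flux through KCNK3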
# KCNQ1 act: potentiators or activators of human KCNQ1 potassium channel. P51787. CHO-K1 KCNQ1, thallium flux FluxOR fluorescence; active compounds read high. B-score at 10 µM. 310,000 tested, 0.35% active. AID 2648;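 active = fluorescence ratio B-score, a plate-corrected score, at least three library SD, with initial intensity B-score within 5 SD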
#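 Test system: CHO-K1 cells stably expressing KCNQ1 / Medium: assay buffer / Also added: depolarizing K+/Tl+ stimulus, K2SO4 and Tl2SO4 each 12.5 mM in 5x stock / Incubation: 90 min dye loading and 20 min compound exposure, both at room temperature / Signal: thallium influx via FluxOR fluorescence, kinetic imaging / Evaluation: B score of baseline-normalized fluorescence ratio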
# hERG rescue: shields human hERG channel from block by proarrhythmic agents; CHO-hERG, FluxOR thallium flux, dofetilide IC70 present; activation (rescue from dofetilide block), less the hit threshold, % at 10 µM; 310,000 tested, 0.51% active;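 active = activation above the mean of controls blocked by dofetilide plus 5 SD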;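 also: thallium influx through hERG after potassium depolarization seen as dye fluorescence rise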
# Kir21 block: Kir2.1 (mouse) channel inhibition; P35561; HEK293-Kir2.1, FluxOR thallium flux fluorescence; active compounds read low; B-score at 10 µM; AID 1672; 310,000 tested, 0.85% active;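 active = fluorescence ratio B-score at or below minus 3 SD of library scores, with starting-brightness B-score within 2 SD, cut at about -4.2 in these data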;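 also: channel flux triggered by added potassium and thallium sulfate stimulus; B-score of peak minus minimum fluorescence over baseline after thallium stimulus; more negative B-score means stronger Kir2.1 block with less thallium influx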
# KCNK9 block: inhibitors of human KCNK9 two-pore domain potassium channel. Q9NPC2. HEK293 KCNK9, FluxOR thallium flux fluorescence; active compounds read low. 310,000 tested, 1.2% active. B-score at 10 µM;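 active = ratio B-score over 3 SD below the library mean, with starting fluorescence within 5 SD of its mean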;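 also: negative B-score means less thallium flux so channel inhibition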
# KCNQ1 inh: blocks the human KCNQ1 potassium channel; B-score at 10 µM; CHO-K1 KCNQ1, FluxOR thallium flux fluorescence; active compounds read high; 310,000 tested, 1.3% active; AID 2642;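 active = compounds whose thallium flux B-score, printed positive for inhibition, exceeds three library SD while starting fluorescence stays within three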;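 also: channel opened by potassium depolarization with thallium stimulus after 20 min compound exposure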
# KCNK3 confirm: human KCNK3 channel inhibition, confirmation assay; shares compounds with KCNK3 block; CHO-KCNK3 thallium flux, FluxOR fluorescence; 0% buffer, 100% carvedilol maximal block; 2,400 tested, 99% active; ratio percent of control, % at 10 µM; AID 651638;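 active = ratio percent of control, averaged over triplicates, above buffer control mean plus 5 SD, cut at about 64% in these data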;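 also: ratio is the fluorescence rise from min to max over baseline after thallium stimulus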
# KCNK3 noninduced: KCNK3 inhibitor counter-screen hit in non-induced cells; thallium flux ratio (lower = more inhibition) at 10 µM; 2,400 tested, 40% active; AID 651747; shares compounds with KCNK3 block; non-induced KCNK3 parental cells, FluxOR thallium flux; active compounds read low;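 active = thallium flux ratio, averaged over three wells, more than 5 SD below the buffer control mean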;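 also: host cells are CHO cells without KCNK3 induction; ratio is peak minus trough fluorescence over baseline then normalized to buffer controls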
# * marks the source's active call; other numbers are inactive results; i = inactive; · = no result shown.
SMILES,KCNK3 block,KCNQ1 act,hERG rescue,Kir21 block,KCNK9 block,KCNQ1 inh,KCNK3 confirm,KCNK3 noninduced
N#Cc1ccc(/C=C\c2nccc3c2[nH]c2ccccc23)cc1,-10*,i,-14,-0.39,i,i,116*,0.16*
Cc1ccc(C)c(S(=O)(=O)NCC(c2ccc3c(c2)OCO3)N2CCOCC2)c1 (configuration not stated),i,i,-9,1.4,i,i,·,·
CN(C)CCCN=Cc1c(O)n(Cc2ccccc2)c(=O)c2ccccc12,-11*,i,-11,-3.1,-7.2*,i,98*,i
O=C(CSc1nnc(NC(=O)c2ccccc2F)s1)NCC1CCCO1 (configuration not stated),-8.8*,i,-9,0.28,i,i,86*,i
CCCCNC(=O)Cn1c(=O)oc2cc(S(=O)(=O)N3CC(C)CC(C)C3)ccc21 (configuration not stated),i,i,-12,0.03,i,i,·,·
Cc1nc(-c2ccccc2)sc1C(=O)CSc1ccc(F)cc1,-13*,i,-12,3.4,i,i,96*,i
COc1cc(C)c(NC(=O)C(=S)N2CCCC2)cc1C,i,i,-16,0.03,i,i,·,·
COCCCNC(=O)C(=O)C1C(=O)Nc2ccccc21 (configuration not stated),i,i,1,0.07,i,i,·,·
CC(=O)N1C(C)(C)CC(=NOC(=O)c2ccc(C)cc2)CC1(C)C,i,i,-2,2.2,i,i,·,·
Cc1cccc(CSCCNC(=O)COc2ccc(Cl)cc2)c1,i,i,-6,0.66,i,i,·,·
O=c1[nH]c2cc(S(=O)(=O)CCO)ccc2o1,i,i,-10,0.38,i,i,·,·
COc1ccc(-c2noc(CCC(=O)NCCCN3CCN(c4ccc(F)cc4)CC3)n2)cc1,i,i,-11,0.9,i,i,·,·
CCCN(c1nc(C)cc(OC)n1)S(=O)(=O)c1ccccc1,-12*,i,-8,-8.3*,i,i,101*,i
COC(=O)c1cc2occc2n1Cc1cccc(C)c1,i,i,-13,-0.01,i,i,·,·
O=C(NCCCO)C12CC3CC(CC(C3)C1)C2,i,i,-10,0.49,i,i,·,·
COc1ccc(OC)c(NC(=O)CSc2ccc(-c3ccco3)nn2)c1,i,i,-9,-0.49,i,i,·,·
Cc1ccc(NC(=O)N(Cc2cccnc2)Cc2ccco2)cc1C,i,i,-16,-1.8,i,i,·,·
O=C(Cc1coc2ccc3ccccc3c12)NCc1ccccc1,i,i,-11,-1.1,i,i,·,·
CCc1cc(C(=O)Nc2cc(S(=O)(=O)N(C)C)ccc2C)sc1C,-9.3*,i,-10,0.05,i,i,90*,i
CC(=O)Nc1cccc(NC(=O)c2ccccc2OCc2ccccc2)c1,-10*,i,-9,0.68,i,i,111*,i
Cc1cc(N2CCCC2)c(F)cc1/C=C\[N+](=O)[O-],-10*,i,-36,-7.7*,i,i,128*,0.099*
COc1ccc(Nc2nnc(-c3ccc(O)cc3)c3ccccc23)cc1,-8.9*,i,-14,-0.02,i,i,98*,i
CCC(C(=O)NCCc1ccc(C)cc1)n1nc(C)c2c(C)n(-c3ccccc3)nc2c1=O (configuration not stated),-9.4*,i,-5,-0.03,i,i,99*,i
CC(C)CC(c1nnnn1Cc1ccco1)N1CCN(c2cccc(Cl)c2)CC1 (configuration not stated),-10*,i,-5,-0.43,i,i,126*,i
